Where “and” joins values, the source holds several entries; their conditions need not be identical. Equal values may be shown once.
What was measured:
[1] = Acute iv toxicity against mice after a dose of injection; type: organism-based; settings: mouse, in vivo
Mus musculus [2] = assay: Percent increase in life span at dose 6 mg/kg/day in 10 mice implanted with P388 leukemia cell line; type: functional
In short: (§1)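 Female DBA2 mice inoculated iv on day 0 with 10^4 P388 cells; single iv treatment on day 1 with drug as sulfate salt in physiological saline. Survival followed; %ILS from all deaths and survivors as (T/C × 100) − 100, maximal MST 30 days; survivors counted on days 30 and 60. Most experiments confirmed three times.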

Mus musculus [3] = assay: Percent increase in life span of DBA2 mice after inoculation with L1210 leukemia intravenously at a dose of 9 mg/kg per day; type: functional; settings: route intravenous
In short: (§2)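 Female DBA2 mice inoculated iv on day 0 with 10^4 L1210 cells; drugs given iv as sulfate salts in physiological saline, mostly once on day 1. %ILS from all deaths and survivors as (T/C × 100) − 100; survivors scored on days 30 and 60.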

Mus musculus [4] = assay: Number of survivors of DBA2 mice on 60th day after inoculation with L1210 leukemia cell line intraperitoneally at a dose of 3 mg/kg/day; 0/10; type: functional; settings: route intraperitoneal
Mus musculus [5] = assay: Number of survivors on 60th day at dose 3 mg/kg/day in 10 mice implanted with P388 leukemia cell line; 0/10; type: functional
Mus musculus [6] = assay: Percent increase in life span of DBA2 mice after inoculation with L1210 leukemia intravenously at a dose of 4 mg/kg per day; type: functional; settings: route intravenous; in short: as §2
Mus musculus [7] = assay: Percent increase in life span of DBA2 mice after inoculation with L1210 leukemia intravenously at a dose of 5 mg/kg per day; type: functional; settings: for ILS at 5 mg/kg/day: Mus musculus, L1210, iv; in short: as §2
Mus musculus [8] = assay: Percent increase in life span of DBA2 mice after inoculation with L1210 leukemia intravenously at a dose of 6 mg/kg per day; type: functional; settings: route intravenous; in short: as §2
Mus musculus [9] = assay: Percent increase in life span of DBA2 mice after inoculation with L1210 leukemia intravenously at a dose of 7 mg/kg per day; type: functional; settings: route intravenous; in short: as §2
Mus musculus [10] = assay: Number of survivors on 60th day at dose 6 mg/kg/day in 10 mice implanted with P388 leukemia cell line; 0/10; type: functional
Mus musculus [11] = assay: Percent increase in life span at dose 7 mg/kg/day in 10 mice implanted with P388 leukemia cell line; type: functional; in short: as §1
Mus musculus [12] = assay: Percent increase in life span at dose 8 mg/kg/day in 10 mice implanted with P388 leukemia cell line; type: functional; in short: as §1
Mus musculus [13] = assay: Number of survivors of DBA2 mice on 30th day after inoculation with L1210 leukemia cell line intravenously at a dose of 4 mg/kg/day; 0/10; type: functional; settings: route intravenous
Mus musculus [14] = assay: Number of survivors of DBA2 mice on 30th day after inoculation with L1210 leukemia cell line intravenously at a dose of 5 mg/kg/day; 0/10; type: functional; settings: route intravenous
Mus musculus [15] = assay: Number of survivors of DBA2 mice on 30th day after inoculation with L1210 leukemia cell line intravenously at a dose of 7 mg/kg/day; 0/10; type: functional; settings: route intravenous
Mus musculus [16] = assay: Number of survivors of DBA2 mice on 30th day after inoculation with L1210 leukemia cell line intravenously at a dose of 9 mg/kg/day; 0/10; type: functional; settings: route intravenous
Mus musculus [17] = assay: Percent increase in life span at dose 3 mg/kg/day in 10 mice implanted with P388 leukemia cell line; type: functional; in short: as §1
Mus musculus [18] = assay: Percent increase in life span at dose 4 mg/kg/day in 10 mice implanted with P388 leukemia cell line; type: functional; settings: for ILS at 4 mg/kg/day: Mus musculus, P388; in short: as §1
Mus musculus [19] = assay: Percent increase in life span at dose 5 mg/kg/day in 10 mice implanted with P388 leukemia cell line; type: functional; in short: as §1
Mus musculus [20] = assay: Number of survivors on 60th day at dose 5 mg/kg/day in 10 mice implanted with P388 leukemia cell line; 0/10; type: functional
Mus musculus [21] = assay: Number of survivors of DBA2 mice on 30th day after inoculation with L1210 leukemia cell line intraperitoneally at a dose of 2 mg/kg/day; 0/10; type: functional; settings: route intraperitoneal
Mus musculus [22] = assay: Number of survivors of DBA2 mice on 30th day after inoculation with L1210 leukemia cell line intraperitoneally at a dose of 3 mg/kg/day; 0/10; type: functional; settings: route intraperitoneal
Mus musculus [23] = assay: Number of survivors on 30th day at dose 4 mg/kg/day in 10 mice implanted with P388 leukemia cell line; 0/10; type: functional
Mus musculus [24] = assay: Number of survivors of DBA2 mice on 60th day after inoculation with L1210 leukemia cell line intravenously at a dose of 4 mg/kg/day; 0/10; type: functional; settings: route intravenous
Mus musculus [25] = assay: Number of survivors of DBA2 mice on 60th day after inoculation with L1210 leukemia cell line intravenously at a dose of 5 mg/kg/day; 0/10; type: functional; settings: route intravenous
Mus musculus [26] = assay: Number of survivors of DBA2 mice on 60th day after inoculation with L1210 leukemia cell line intravenously at a dose of 6 mg/kg/day; 0/10; type: functional; settings: route intravenous
Mus musculus [27] = assay: Number of survivors of DBA2 mice on 60th day after inoculation with L1210 leukemia cell line intravenously at a dose of 7 mg/kg/day; 0/10; type: functional; settings: route intravenous
Mus musculus [28] = assay: Number of survivors of DBA2 mice on 60th day after inoculation with L1210 leukemia cell line intravenously at a dose of 8 mg/kg/day; 0/10; type: functional; settings: route intravenous
[29] = Acute iv toxicity against rat after a dose of injection; type: organism-based; settings: in vivo
Mus musculus [30] = assay: Number of survivors of DBA2 mice on 60th day after inoculation with L1210 leukemia cell line intravenously at a dose of 3 mg/kg/day; 0/10; type: functional; settings: route intravenous
Mus musculus [31] = assay: Percent increase in life span of BDF1 mice after inoculation with P388 leukemia intraperitoneally at a dose of 2 mg/kg per day; settings: P388, ip
Mus musculus [32] = assay: Percent increase in life span of BDF1 mice after inoculation with P388 leukemia intraperitoneally at a dose of 3 mg/kg per day; settings: P388, ip
Mus musculus [33] = assay: Percent increase in life span of BDF1 mice after inoculation with P388 leukemia intraperitoneally at a dose of 6 mg/kg per day; settings: P388, ip
Mus musculus [34] = assay: Number of survivors on 60th day at dose 2 mg/kg/day in 10 mice implanted with P388 leukemia cell line; 0/10; type: functional
Mus musculus [35] = assay: Percent increase in life span at dose 2 mg/kg/day in 10 mice implanted with P388 leukemia cell line; type: functional; in short: as §1
Mus musculus [36] = assay: Percent increase in life span of DBA2 mice after inoculation with L1210 leukemia intravenously at a dose of 2.5 mg/kg per day; type: functional; settings: route intravenous; in short: as §2
Mus musculus [37] = assay: Number of survivors of DBA2 mice on 60th day after inoculation with L1210 leukemia cell line intravenously at a dose of 2.5 mg/kg/day; 0/10; type: functional; settings: route intravenous
Mus musculus [38] = assay: Number of survivors on 60th day at dose 8 mg/kg/day in 10 mice implanted with P388 leukemia cell line; 0/10; type: functional; in short: as §1
Mus musculus [39] = assay: Number of survivors on 60th day at dose 7 mg/kg/day in 10 mice implanted with P388 leukemia cell line; 0/10; type: functional; in short: as §1

SMILES | LD50 [1] [mg/kg] | ILS at 6 mg/kg/day (Mus musculus [2]) [%] | ILS at 4 mg/kg/day (Mus musculus [6]) [%] | ILS at 5 mg/kg/day (Mus musculus [7]) [%] | ILS at 7 mg/kg/day (Mus musculus [9]) [%] | Survivors (Mus musculus [10]) | ILS at 7 mg/kg/day (Mus musculus [11]) [%] | ILS at 8 mg/kg/day (Mus musculus [12]) [%] | Survivors (Mus musculus [13]) | Survivors (Mus musculus [14]) | Survivors (Mus musculus [15]) | ILS at 5 mg/kg/day (Mus musculus [19]) [%] | Survivors (Mus musculus [21]) | Survivors (Mus musculus [23]) | Survivors (Mus musculus [24]) | Survivors (Mus musculus [25]) | Survivors (Mus musculus [27]) | LD50 [29] [mg/kg] | Survivors (Mus musculus [30]) | ILS at 2 mg/kg/day (Mus musculus [31]) [%] | other results
CC[C@]1(O)C[C@@H]2CN(CCc3c([nH]c4ccccc34)[C@@](C(=O)OC)(c3cc4c(cc3OC)N(C)[C@H]3[C@@](O)(C(=O)OC)[C@H](OC(C)=O)[C@]5(CC)C=CCN6CC[C@]43[C@@H]65)C2)C1 [VINBLASTINE] | 10 | 48 | 31.9 | 37 | 35 | 0 | 59.3 | 72.9 | 0 | 0 | 0 | 47.1 | 0 | 0 | 0 | 0 | 0 | 2.9 | 0 | 54 | ILS at 9 mg/kg/day (Mus musculus [3]): -21.6%; Survivors (Mus musculus [4]): 0; Survivors (Mus musculus [5]): 0; ILS at 6 mg/kg/day (Mus musculus [8]): 24.7%; Survivors (Mus musculus [16]): 0; ILS at 3 mg/kg/day (Mus musculus [17]): 30.8%; ILS (Mus musculus [18]): 42.3% and 112%; Survivors (Mus musculus [20]): 0; Survivors (Mus musculus [22]): 0; Survivors (Mus musculus [26]): 0; Survivors (Mus musculus [28]): 0; ILS at 3 mg/kg/day (Mus musculus [32]): 63%; ILS at 6 mg/kg/day (Mus musculus [33]): -61%
CC[C@]1(O)C[C@H]2CN(CCc3c([nH]c4ccccc34)[C@@](C(=O)OC)(c3cc4c(cc3OC)N(C=O)[C@H]3[C@@](O)(C(=O)OC)[C@H](OC(C)=O)[C@]5(CC)C=CCN6CC[C@]43[C@@H]65)C2)C1 [VINCRISTINE] | 1 | – | 24 | 36 | – | – | – | – | 0 | 0 | – | – | 0 | – | 0 | 0 | – | 1 | 0 | 53 | Survivors (Mus musculus [34]): 0; ILS at 2 mg/kg/day (Mus musculus [35]): -46%; ILS at 2.5 mg/kg/day (Mus musculus [36]): 30%; Survivors (Mus musculus [37]): 0
CCOC(=O)[C@@H](NC(=O)[C@@]1(O)[C@H](O)[C@]2(CC)C=CCN3CC[C@@]4(c5cc([C@@]6(C(=O)OC)C[C@H]7C[N@](CCc8c6[nH]c6ccccc86)C[C@](O)(CC)C7)c(OC)cc5N(C)[C@@]14C)[C@@H]32)[C@@H](C)CC | – | 73.5 | 20 | 36 | 27 | 0 | 56 | > 183 | 0 | 0 | 0 | 60.4 | – | 0 | 0 | 0 | 0 | – | – | – | ILS at 9 mg/kg/day (Mus musculus [3]): 64%; ILS at 6 mg/kg/day (Mus musculus [8]): 41.3%; Survivors (Mus musculus [16]): 0; ILS at 4 mg/kg/day (Mus musculus [18]): 60%; Survivors (Mus musculus [38]): 0; Survivors (Mus musculus [39]): 0; Survivors (Mus musculus [26]): 0; Survivors (Mus musculus [28]): 0
CC[C@]1(O)C[C@@H]2CN(CCc3c([nH]c4ccccc34)[C@@](C(=O)OC)(c3cc4c(cc3OC)N(C)[C@H]3[C@@](O)(C(N)=O)[C@H](O)[C@]5(CC)C=CCN6CC[C@]43[C@@H]65)C2)C1 [VINDESINE] | 6.3 | 32 | – | – | -9.1 | 0 | 24 | -46 | – | 0 | 0 | 30.2 | 0 | 0 | – | 0 | 0 | 2.6 | 0 | 89.5 | Survivors (Mus musculus [4]): 0; Survivors (Mus musculus [34]): 0; Survivors (Mus musculus [5]): 0; ILS (Mus musculus [7]; route intravenous): 11.5% and 25.7%; ILS at 2 mg/kg/day (Mus musculus [35]): 27.1%; ILS at 3 mg/kg/day (Mus musculus [17]): 23%; ILS at 4 mg/kg/day (Mus musculus [18]): 25.5%; ILS at 2.5 mg/kg/day (Mus musculus [36]): 13.3%; Survivors (Mus musculus [38]): 0; Survivors (Mus musculus [20]): 0; Survivors (Mus musculus [22]): 0; Survivors (Mus musculus [37]): 0; Survivors (Mus musculus [39]): 0; ILS at 3 mg/kg/day (Mus musculus [32]): 89%; ILS at 6 mg/kg/day (Mus musculus [33]): -47%

Reference: ChEMBL document CHEMBL1122917, “Vinblastin-23-oyl amino acid derivatives: chemistry, physicochemical data, toxicity, and antitumor activities against P388 and L1210 leukemias” (J Med Chem, 1985)
